ChEMBL document CHEMBL1146195, “Use of novel boronic acid transition state inhibitors to probe substrate affinity in SHV-type extended-spectrum beta-lactamases” (Antimicrob Agents Chemother, 2007)
Substitutions are numbered along the chain they refer to.

Key:
[1] = Binding affinity at Beta-lactamase SHV2 G238S expressed in Escherichia coli DH10B cells
Procedure, shortened: (§1)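 Enzyme cloned in pBCSK(−), expressed in E. coli DH10B, purified, then further purified by size-exclusion HPLC; purity checked by SDS-PAGE. Ki found by competing increasing inhibitor concentrations against nitrocefin at 4–6 × Km in continuous spectrophotometric assays at room temperature. Percent inhibition was fitted to an equation using the nitrocefin Km.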

Beta-lactamase SHV-1 = biological target: T1, Beta-lactamase SHV-1 (Escherichia coli, UniProt P0AD63); test: Binding affinity at Beta-lactamase SHV1 expressed in Escherichia coli DH10B cells
T1 sequence (P0AD63 whole entry): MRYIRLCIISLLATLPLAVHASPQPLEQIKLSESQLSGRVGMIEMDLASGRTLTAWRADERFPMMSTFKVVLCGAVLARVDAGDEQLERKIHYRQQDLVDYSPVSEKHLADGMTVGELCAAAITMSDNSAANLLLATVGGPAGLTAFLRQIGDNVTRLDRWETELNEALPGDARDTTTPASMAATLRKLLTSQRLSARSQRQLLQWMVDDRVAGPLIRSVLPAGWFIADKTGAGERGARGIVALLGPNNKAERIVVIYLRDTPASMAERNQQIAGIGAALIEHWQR
Procedure, shortened: as §1, with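 “SHV-1” for “Enzyme”, “DH10B and purified;” for “DH10B, purified, then further purified by size-exclusion HPLC;”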

[2] = biological target: T2, SHV-5 extended spectrum beta-lactamase (Escherichia coli, UniProt Q6REX6); test: Binding affinity at Beta-lactamase SHV5 expressed in Escherichia coli DH10B cells
T2 sequence (Q6REX6 whole entry): T1 sequence (P0AD63 whole entry) with L31Q, T231N, G234S, E235K, S265N
Procedure, shortened: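 Purified SHV-5 enzyme, expressed in E. coli DH10B from pBCSK(−); purity checked by SDS-PAGE. Ki from continuous spectrophotometric competition assays at room temperature: increasing inhibitor concentrations against nitrocefin at 4 to 6 times its Km. Percent inhibition fitted using the nitrocefin Km. Inhibition mode from full progress curves at varied nitrocefin, without inhibitor and at two inhibitor concentrations.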

[3] = Binding affinity at Beta-lactamase D104K expressed in Escherichia coli DH10B cells; procedure, shortened: as §1
[4] = Binding affinity at Beta-lactamase D104K G238S expressed in Escherichia coli DH10B cells; procedure, shortened: as §1

| SMILES | Ki [1] [µM] | Ki (Beta-lactamase SHV-1) [µM] | Ki [2] [µM] | Ki [3] [µM] | Ki [4] [µM] |
| --- | --- | --- | --- | --- | --- |
| CO/N=C(\C(=O)NCB(O)O)c1csc(N)n1 [CEFOTAXIME BATSI] | 3.4 | 8.9 | 5 | 5 | 1.1 |
| CC(C)(O/N=C(\C(=O)NCB(O)O)c1csc(N)n1)C(=O)O [CEFTAZIDIME BATSI] | 6.8 | 2.2 | 4.5 | 0.7 | 4.5 |
| CC(=O)NCB(O)O [ACETAMIDOMETHYLBORONIC ACID] | 330 | 300 | 360 | 190 | 300 |
